# According to ChEMBL document CHEMBL5653631, “A Potent and Selective ULK1 Inhibitor Suppresses Autophagy and Sensitizes Cancer Cells to Nutrient Stress” (iScience, 2018):
# How the values were obtained:
# [1] = biological target: T1, Rhodopsin kinase GRK1 (Homo sapiens) (UniProt Q15835); experiment: Inhibition of human recombinant RHOK at 40 nM related to control ULK1
# T1 sequence (whole entry): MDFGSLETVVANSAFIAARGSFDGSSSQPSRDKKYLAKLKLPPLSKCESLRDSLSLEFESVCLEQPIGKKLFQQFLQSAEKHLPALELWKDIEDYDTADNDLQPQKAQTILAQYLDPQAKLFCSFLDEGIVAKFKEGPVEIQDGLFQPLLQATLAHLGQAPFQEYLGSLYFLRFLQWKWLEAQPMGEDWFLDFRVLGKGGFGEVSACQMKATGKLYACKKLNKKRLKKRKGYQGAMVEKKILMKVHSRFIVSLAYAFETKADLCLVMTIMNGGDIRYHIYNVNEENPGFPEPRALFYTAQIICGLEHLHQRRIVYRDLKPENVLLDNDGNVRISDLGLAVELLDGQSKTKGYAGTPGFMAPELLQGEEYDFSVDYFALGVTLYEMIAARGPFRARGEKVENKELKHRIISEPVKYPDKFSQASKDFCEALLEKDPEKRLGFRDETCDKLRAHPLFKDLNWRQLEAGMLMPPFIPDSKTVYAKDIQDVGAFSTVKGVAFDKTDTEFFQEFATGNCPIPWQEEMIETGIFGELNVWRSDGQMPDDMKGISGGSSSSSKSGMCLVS
# [2] = biological target: Serine/threonine-protein kinase MRCK beta (Homo sapiens) (UniProt Q9Y5S2); experiment: Inhibition of human recombinant MRCKb at 40 nM related to control ULK1
# [3] = biological target: Leucine-rich repeat serine/threonine-protein kinase 2 (Homo sapiens) (UniProt Q5S007); experiment: Inhibition of human recombinant LRRK2 at 40 nM in presence of ATP by radiometric assay relative to control
# Chain of Leucine-rich repeat serine/threonine-protein kinase 2 (Homo sapiens) (Q5S007 whole entry): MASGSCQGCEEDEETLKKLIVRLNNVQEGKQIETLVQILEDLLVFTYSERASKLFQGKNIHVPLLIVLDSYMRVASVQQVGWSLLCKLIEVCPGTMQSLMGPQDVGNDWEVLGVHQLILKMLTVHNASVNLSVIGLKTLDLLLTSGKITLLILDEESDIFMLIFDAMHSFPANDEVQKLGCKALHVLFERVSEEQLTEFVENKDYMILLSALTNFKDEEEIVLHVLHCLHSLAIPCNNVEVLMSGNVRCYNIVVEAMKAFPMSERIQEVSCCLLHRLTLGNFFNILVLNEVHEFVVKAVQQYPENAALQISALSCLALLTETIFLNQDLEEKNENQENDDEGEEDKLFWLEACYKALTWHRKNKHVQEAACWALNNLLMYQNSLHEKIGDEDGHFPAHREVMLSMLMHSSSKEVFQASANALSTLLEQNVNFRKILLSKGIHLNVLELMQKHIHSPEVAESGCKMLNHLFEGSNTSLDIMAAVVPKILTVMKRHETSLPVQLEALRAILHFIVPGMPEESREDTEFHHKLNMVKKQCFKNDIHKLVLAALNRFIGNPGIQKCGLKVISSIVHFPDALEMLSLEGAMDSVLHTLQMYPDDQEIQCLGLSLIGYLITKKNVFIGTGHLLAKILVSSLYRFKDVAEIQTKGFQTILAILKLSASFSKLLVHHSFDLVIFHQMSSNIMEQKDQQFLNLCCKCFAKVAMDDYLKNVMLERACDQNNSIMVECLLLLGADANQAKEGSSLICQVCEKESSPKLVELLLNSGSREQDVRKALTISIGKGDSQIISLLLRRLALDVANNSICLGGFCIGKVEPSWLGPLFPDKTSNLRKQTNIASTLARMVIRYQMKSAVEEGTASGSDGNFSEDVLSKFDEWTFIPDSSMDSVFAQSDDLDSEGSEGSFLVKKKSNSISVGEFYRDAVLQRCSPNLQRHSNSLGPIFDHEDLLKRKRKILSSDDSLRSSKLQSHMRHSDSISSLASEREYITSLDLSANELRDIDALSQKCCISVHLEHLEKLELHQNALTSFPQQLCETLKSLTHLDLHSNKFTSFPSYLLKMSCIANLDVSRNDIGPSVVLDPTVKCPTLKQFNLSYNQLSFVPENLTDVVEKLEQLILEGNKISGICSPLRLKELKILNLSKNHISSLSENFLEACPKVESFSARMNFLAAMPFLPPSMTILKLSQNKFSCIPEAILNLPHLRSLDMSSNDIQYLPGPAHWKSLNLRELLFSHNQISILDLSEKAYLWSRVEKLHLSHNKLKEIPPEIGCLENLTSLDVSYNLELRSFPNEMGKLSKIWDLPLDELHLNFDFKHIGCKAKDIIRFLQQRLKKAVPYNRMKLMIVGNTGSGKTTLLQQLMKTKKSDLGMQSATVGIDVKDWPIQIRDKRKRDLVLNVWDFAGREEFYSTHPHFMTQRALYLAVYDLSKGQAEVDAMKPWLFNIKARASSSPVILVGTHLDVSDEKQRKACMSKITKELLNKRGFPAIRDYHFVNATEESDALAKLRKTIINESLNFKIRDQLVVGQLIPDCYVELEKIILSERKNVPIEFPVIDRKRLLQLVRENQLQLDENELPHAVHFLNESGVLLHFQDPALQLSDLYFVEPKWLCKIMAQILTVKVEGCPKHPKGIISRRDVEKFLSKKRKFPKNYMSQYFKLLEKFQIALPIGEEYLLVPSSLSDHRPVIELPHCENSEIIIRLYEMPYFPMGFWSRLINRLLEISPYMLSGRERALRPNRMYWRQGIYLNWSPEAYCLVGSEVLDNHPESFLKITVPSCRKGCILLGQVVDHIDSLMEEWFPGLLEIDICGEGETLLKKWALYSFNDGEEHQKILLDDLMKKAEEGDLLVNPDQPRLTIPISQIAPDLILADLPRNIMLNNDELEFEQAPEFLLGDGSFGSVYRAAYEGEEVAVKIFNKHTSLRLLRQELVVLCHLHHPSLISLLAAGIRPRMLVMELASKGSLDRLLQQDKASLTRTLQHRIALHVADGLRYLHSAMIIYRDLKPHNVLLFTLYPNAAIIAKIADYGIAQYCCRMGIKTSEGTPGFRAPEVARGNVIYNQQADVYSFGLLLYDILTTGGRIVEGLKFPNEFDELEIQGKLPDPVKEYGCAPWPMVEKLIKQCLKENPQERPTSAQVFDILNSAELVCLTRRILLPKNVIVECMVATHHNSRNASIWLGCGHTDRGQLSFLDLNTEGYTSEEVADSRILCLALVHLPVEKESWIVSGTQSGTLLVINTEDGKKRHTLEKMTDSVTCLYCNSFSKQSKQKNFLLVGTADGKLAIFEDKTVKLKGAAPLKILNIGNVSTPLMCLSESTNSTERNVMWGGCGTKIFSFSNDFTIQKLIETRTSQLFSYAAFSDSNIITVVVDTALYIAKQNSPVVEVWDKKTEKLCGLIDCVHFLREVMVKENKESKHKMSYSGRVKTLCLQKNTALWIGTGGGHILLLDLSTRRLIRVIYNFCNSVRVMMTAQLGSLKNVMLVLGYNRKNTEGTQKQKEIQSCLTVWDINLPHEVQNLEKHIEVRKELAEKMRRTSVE
# [4] = biological target: Insulin receptor-related protein (Homo sapiens) (UniProt P14616); experiment: Inhibition of human recombinant IRR at 40 nM in presence of ATP by radiometric assay relative to control
# Chain of Insulin receptor-related protein (Homo sapiens) (P14616 27-742 limits assumed): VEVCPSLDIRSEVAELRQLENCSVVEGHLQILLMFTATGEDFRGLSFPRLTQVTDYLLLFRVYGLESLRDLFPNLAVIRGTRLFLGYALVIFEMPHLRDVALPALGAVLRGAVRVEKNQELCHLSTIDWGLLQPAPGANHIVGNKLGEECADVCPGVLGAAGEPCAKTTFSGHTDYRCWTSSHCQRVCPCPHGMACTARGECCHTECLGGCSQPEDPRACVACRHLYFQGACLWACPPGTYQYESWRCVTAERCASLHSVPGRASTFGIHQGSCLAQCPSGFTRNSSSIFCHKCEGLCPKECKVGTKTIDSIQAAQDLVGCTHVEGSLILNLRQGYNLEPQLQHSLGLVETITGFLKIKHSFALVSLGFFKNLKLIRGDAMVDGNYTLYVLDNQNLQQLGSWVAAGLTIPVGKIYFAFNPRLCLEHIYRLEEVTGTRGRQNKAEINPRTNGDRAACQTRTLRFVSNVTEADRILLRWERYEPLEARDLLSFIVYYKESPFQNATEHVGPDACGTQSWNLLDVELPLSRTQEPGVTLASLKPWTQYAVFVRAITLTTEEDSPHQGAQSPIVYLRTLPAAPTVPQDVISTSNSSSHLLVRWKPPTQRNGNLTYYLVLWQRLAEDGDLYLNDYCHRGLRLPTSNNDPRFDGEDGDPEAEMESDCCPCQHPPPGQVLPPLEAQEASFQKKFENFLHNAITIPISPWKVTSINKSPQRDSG
# Chain of Insulin receptor-related protein (Homo sapiens) (P14616 747-1297 limits assumed): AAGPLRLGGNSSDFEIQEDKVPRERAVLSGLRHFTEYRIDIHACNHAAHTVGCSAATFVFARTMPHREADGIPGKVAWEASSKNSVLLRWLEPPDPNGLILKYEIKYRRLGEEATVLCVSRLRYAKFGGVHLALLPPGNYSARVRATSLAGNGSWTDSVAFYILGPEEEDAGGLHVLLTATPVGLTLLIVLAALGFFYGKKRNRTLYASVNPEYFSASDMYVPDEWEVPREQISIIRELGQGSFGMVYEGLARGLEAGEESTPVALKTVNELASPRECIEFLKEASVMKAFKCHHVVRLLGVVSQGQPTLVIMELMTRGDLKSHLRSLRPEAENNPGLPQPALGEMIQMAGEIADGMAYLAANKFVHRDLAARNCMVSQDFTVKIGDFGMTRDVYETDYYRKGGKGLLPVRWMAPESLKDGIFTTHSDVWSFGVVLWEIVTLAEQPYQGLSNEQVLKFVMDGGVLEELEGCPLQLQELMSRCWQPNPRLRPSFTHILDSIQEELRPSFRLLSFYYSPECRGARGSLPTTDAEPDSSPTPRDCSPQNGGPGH
# [5] = biological target: 5'-AMP-activated protein kinase catalytic subunit alpha-1 (Homo sapiens) (UniProt Q13131); experiment: Inhibition of human recombinant AMPKa1 at 500 nM in presence of ATP by radiometric assay relative to control
# Chain of 5'-AMP-activated protein kinase catalytic subunit alpha-1 (Homo sapiens) (Q13131 whole entry, looked up): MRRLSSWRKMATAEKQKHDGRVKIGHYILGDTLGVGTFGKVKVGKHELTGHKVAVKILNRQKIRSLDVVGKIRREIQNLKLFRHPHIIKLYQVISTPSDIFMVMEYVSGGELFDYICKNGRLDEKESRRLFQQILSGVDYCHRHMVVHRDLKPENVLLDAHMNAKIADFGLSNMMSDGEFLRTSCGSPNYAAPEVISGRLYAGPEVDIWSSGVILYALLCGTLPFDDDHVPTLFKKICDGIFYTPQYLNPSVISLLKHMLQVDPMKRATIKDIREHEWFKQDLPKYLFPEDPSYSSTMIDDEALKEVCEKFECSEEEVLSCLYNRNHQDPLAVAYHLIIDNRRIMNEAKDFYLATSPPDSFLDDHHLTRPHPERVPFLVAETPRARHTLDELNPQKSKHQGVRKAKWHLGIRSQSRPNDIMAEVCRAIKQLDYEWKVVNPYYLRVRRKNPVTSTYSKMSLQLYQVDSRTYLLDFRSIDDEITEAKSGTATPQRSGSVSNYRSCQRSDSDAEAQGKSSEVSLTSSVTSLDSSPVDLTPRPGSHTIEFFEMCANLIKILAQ
# Procedure, shortened: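 Panel of 327 recombinant human kinases, each assayed in vitro by radiometric activity assay in duplicate at a single inhibitor concentration per compound, chosen with reference to its ULK1 inhibition. Activity remaining was expressed as percent of vehicle control, and percent inhibition was calculated as 100 minus percent activity remaining.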
# [6] = biological target: Glycogen synthase kinase-3 beta (Homo sapiens) (UniProt P49841); experiment: Inhibition of human recombinant GSK3B at 500 nM related to control ULK1
# Chain of Glycogen synthase kinase-3 beta (Homo sapiens) (P49841 whole entry, looked up): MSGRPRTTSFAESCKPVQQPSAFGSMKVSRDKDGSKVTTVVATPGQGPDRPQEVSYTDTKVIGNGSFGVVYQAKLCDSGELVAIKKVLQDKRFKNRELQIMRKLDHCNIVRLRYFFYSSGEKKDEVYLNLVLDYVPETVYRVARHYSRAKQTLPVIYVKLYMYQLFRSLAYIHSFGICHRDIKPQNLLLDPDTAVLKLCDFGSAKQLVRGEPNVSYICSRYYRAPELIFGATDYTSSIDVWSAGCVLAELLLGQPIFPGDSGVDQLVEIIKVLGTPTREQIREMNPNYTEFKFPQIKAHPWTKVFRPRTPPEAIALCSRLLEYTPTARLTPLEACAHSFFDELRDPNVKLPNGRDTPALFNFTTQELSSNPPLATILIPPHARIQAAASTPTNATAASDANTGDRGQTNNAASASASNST
# [7] = biological target: T2, Protein kinase C epsilon type (Homo sapiens) (UniProt Q02156); experiment: Inhibition of human recombinant PKCe at 500 nM related to control ULK1
# T2 sequence (whole entry): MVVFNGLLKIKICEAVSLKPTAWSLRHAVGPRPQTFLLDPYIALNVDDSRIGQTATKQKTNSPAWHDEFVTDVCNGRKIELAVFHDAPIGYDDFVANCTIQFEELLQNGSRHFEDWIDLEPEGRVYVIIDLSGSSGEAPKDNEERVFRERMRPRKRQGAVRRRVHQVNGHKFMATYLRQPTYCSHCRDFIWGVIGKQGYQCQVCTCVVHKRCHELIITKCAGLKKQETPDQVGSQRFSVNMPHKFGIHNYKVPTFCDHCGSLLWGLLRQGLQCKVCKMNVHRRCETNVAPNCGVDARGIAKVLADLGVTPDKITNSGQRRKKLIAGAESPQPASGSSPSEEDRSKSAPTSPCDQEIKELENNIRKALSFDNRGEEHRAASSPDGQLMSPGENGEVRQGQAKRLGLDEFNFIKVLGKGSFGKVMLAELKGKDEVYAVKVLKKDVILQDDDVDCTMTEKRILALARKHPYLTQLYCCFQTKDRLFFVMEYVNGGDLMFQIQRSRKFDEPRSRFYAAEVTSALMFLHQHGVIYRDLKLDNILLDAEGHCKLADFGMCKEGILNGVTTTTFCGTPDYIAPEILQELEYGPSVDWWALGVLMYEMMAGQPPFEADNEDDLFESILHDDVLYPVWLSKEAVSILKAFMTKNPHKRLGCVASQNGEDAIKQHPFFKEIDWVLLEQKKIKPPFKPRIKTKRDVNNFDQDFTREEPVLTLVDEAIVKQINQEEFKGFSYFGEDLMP
# [8] = biological target: Mitogen-activated protein kinase kinase kinase 9 (Homo sapiens) (UniProt P80192); experiment: Inhibition of human recombinant MLK1 at 15 nM related to control ULK1
# [9] = biological target: T3, Serine/threonine-protein kinase haspin (Homo sapiens) (UniProt Q8TF76); experiment: Inhibition of human recombinant Haspin at 15 nM in presence of ATP by radiometric assay relative to control
# T3 sequence (whole entry): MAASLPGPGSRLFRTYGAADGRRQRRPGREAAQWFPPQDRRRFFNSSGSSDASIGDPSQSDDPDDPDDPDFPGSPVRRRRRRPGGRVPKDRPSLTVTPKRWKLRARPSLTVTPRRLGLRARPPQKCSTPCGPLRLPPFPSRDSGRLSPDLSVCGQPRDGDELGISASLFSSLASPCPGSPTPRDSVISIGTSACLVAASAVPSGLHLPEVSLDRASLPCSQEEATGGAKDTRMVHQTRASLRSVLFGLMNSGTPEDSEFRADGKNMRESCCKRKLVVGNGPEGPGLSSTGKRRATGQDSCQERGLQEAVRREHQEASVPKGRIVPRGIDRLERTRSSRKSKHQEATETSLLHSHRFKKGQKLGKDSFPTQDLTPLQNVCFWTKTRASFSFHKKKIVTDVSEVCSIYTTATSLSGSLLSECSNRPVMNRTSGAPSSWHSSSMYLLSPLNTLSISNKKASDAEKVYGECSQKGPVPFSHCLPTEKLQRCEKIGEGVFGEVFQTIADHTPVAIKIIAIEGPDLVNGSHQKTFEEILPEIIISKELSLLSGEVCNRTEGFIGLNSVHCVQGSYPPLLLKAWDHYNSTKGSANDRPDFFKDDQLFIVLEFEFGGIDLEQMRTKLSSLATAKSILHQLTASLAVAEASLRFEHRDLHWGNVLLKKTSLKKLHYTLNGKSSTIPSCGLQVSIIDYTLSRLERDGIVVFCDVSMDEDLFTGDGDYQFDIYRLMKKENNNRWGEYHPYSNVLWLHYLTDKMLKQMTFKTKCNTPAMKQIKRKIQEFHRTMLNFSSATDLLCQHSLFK
# [10] = biological target: Glycogen synthase kinase-3 beta (Homo sapiens) (UniProt P49841); experiment: Inhibition of human recombinant GSK3B at 15 nM in presence of ATP by radiometric assay relative to control
# [11] = biological target: Serine/threonine-protein kinase/endoribonuclease IRE1 (Homo sapiens) (UniProt O75460); experiment: Inhibition of human recombinant IRE1 at 15 nM related to control ULK1
# [12] = biological target: Protein kinase C delta type (Homo sapiens) (UniProt Q05655); experiment: Inhibition of human recombinant PKCd at 15 nM related to control ULK1
structure (smiles),measurement,setting,value
O=C(N[C@@H](C1CC1)C(F)(F)F)c1cc(-c2cnn3cc(-c4ccc(F)cc4)cnc23)cs1,fold change (FC),[1],0.01
same,fold change (FC),[2],0.07
same,inhibition,[3],3%
same,inhibition,[4],2%
CNC(=O)c1ccccc1Oc1nc(Nc2cc(OC)c(OC)c(OC)c2)ncc1Br,inhibition,[5],51%
same,fold change (FC),[6],0
same,fold change (FC),[7],0
CC(C)[C@H](NC(=O)c1cc(-c2cnn3cc(-c4ccc(OCCN5CCCCC5)cc4)cnc23)cs1)C(F)(F)F,fold change (FC),[8],0
same,inhibition,[9],0%
same,inhibition,[10],11%
same,fold change (FC),[11],0
same,fold change (FC),[12],0
